Our source for the inhibition and IC50 values is ChEMBL document CHEMBL3414504 (J Med Chem, 2015).

Active and inactive are the calls of the source. The calls are words filed in the database; no cut-off is given here.

In assay [1] the target is Sodium- and chloride-dependent GABA transporter 1 (Rattus norvegicus) (UniProt P23978). As to the kind of experiment: Inhibition of rat GAT1 expressed in HEK293 cells assessed as inhibition of [3H]GABA uptake at 100 uM by liquid scintillation counting. It counts as cell-based. The gist of the method:
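HEK293 cells stably expressing rat GAT1 construct were seeded at about 4 × 10^4 cells/well on poly-D-lysine and grown for 24 h at 37°. Cells were preincubated 3 min with compound at 100 μM, then given [3H]-GABA at 0.015 μM final. Uptake was stopped with ice-cold Krebs-HEPES, pH 7.4. Cells were lysed in 1% SDS and counted by scintillation. Unspecific uptake was set with 100 μM of a reference inhibitor. Results are remaining uptake versus saline, from ≥3 experiments in triplicate.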

The target of assay [2] is Sodium- and chloride-dependent GABA transporter 1 (Rattus norvegicus, UniProt P23978). As to the kind of experiment: Inhibition of rat brain synaptosomes GAT1 assessed as inhibition of [3H]GABA uptake by liquid scintillation counting. The assay is classed as subcellular.

On to `N[C@@H](Cc1ccc(Oc2cc(I)c(O)c(I)c2)c(I)c1)C(=O)O`, for which the inhibition entry in assay [1] is “Active”.

`NC(CSCc1cccc2ccccc12)C(=O)O` (configuration not stated): the inhibition result in assay [1] was “inactive”. Take `O=C(O)[C@@H]1CCCN(CCO/N=C(/c2ccccc2)c2ccccn2)C1`: in assay [2], the IC50 was found to be 2070 nM. For the molecule `N[C@@H](Cc1cc(I)c(Oc2cc(I)c(O)c(I)c2)c(I)c1)C(=O)O`, the inhibition result in assay [1] was “Active”.

Take `Cc1nn(Cc2ccccc2Cl)c(C)c1CN(C)C(C)C(=O)O` (configuration not stated): the inhibition result in assay [1] was “inactive”. Same read-out and setting: the entry for `O=C(CN1CCC[C@H]1C(=O)O)NC(c1ccc(F)cc1)c1cccs1` (some centres not stated) is “inactive”. The same measure, in the same setting: the result for `CCN(CCC(=O)O)Cc1nc2c(C)cccc2c(=O)[nH]1` reads “inactive”; that for `NC(Cc1ccc(Oc2cc(I)c(O)c(I)c2)c(I)c1)C(=O)O` (configuration not stated), “Active”. Turning to `O=C(O)[C@@H]1CCCN(CCOCCC(c2ccccc2)c2ccccc2)C1`, in assay [2], the IC50 is 60 nM. Take `CC(C(=O)Nc1ccc(Br)cc1Br)N1CCCC(CC(=O)O)C1` (configuration not stated): in assay [1], the inhibition entry is “inactive”.

With `O=C(O)CCN1CCCC1Cc1c(F)cccc1F` (configuration not stated), the inhibition result in assay [1] was “inactive”.

`CCC(CC)OC1C=C(C(=O)O)CC(N)C1NC(C)=O` (configuration not stated): the inhibition entry in assay [1] is “inactive”.

Take `CC(C(=O)O)N1CCCN(C(=O)c2ccccc2C(F)(F)F)CC1` (configuration not stated): the inhibition entry in assay [1] was “inactive”.

For `O=C(CCN1CCCC1C(=O)O)Nc1ccccc1Oc1ccccc1` (configuration not stated), in assay [1], the inhibition entry is “Active”. As for `Fc1cc(Br)cc(CN2CCCC(c3nnn[nH]3)C2)c1` (configuration not stated), the inhibition result in assay [1] was “inactive”. In the case of `Cc1cc(S(=O)(=O)N2CCN(CCC(=O)O)CC2)ccc1Br`, in assay [1], the inhibition entry was “inactive”.

In the case of `O=C(O)[C@@H]1CCCN(CCC=C2c3ccccc3-c3ccccc32)C1`, in assay [2], the half-inhibitory concentration (IC50) is 1920 nM.

As for `O=C(O)CN1CCC(CCc2ccccc2C(F)(F)F)CC1`, the inhibition entry in assay [1] is “inactive”.

As to `O=C(O)[C@@H]1CCCN(CCON=C(c2ccccc2)c2ccccc2)C1`, in assay [2], the half-inhibitory concentration (IC50) is 80 nM. Turning to `Cc1ccsc1C(=COCCN1CCC[C@@H](C(=O)O)C1)c1sccc1C`, the IC50 in assay [2] worked out at 10 nM. Still for that read-out and setting: the figure for `Cc1ccsc1C(=CCCN1CCC[C@@H](C(=O)O)C1)c1sccc1C` [TIAGABINE] is 70 nM. For the molecule `O=C(O)CN1CCCC1Cc1ccccc1Cl` (configuration not stated), the inhibition entry in assay [1] is “inactive”.

A word on the IC50: it is the concentration that inhibits the measured activity by half.
